In brackets after ≈: the same amount, converted by molar mass.
Key:
[1] = Clearance in mouse liver microsomes at 1 uM incubated for 10 mins by LC-MS/MS method; assay type: ADME, Microsome
Procedure, shortened: (§1)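 Liver microsomes (human or mouse, 0.5 mg/mL) in 100 mM potassium phosphate pH 7.4 with 1 μM compound, prewarmed 10 min at 37 °C, started with NADPH (10 mM); stopped at 0, 3, 6, 9, 15, 30 min with ice-cold methanol containing tolbutamide internal standard; LC-MS/MS. Hepatic clearance (mL/min/kg) calculated from intrinsic clearance.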

[2] = Solubility in 50 mM phosphate buffer at pH 6.5 by HPLC method; assay type: physicochemical
Procedure, shortened: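 10 mM DMSO stock dried, residue redissolved in 50 mM phosphate buffer pH 6.5, stirred 1 h and shaken 2 h, left overnight, filtered and analysed by HPLC against calibration standards of 50−500 μM diluted from the DMSO stock.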

[3] = Clearance in BALB/C mouse at 10 mg/kg, po or 2 mg/kg, iv by LC-MS/MS method; assay type: ADME, organism-based; settings: in vivo
Procedure, shortened: (§2)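 Female-unspecified BALB/C nude mice (15−20 g, N = 16 per arm); iv bolus 2 mg/kg in 5% DMSO/40% PEG400/55% saline and/or oral gavage 10 mg/kg as 0.445% microcrystalline cellulose microsuspension. Blood sampled at nine (iv) or eight (po) time points into sodium heparin tubes; plasma by LC-MS/MS; noncompartmental analysis.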

[4] = target: Histone deacetylase (Homo sapiens) (UniProt Q13547+O15379+Q9UBN7+Q92769+Q9UQL6+Q8WUI4+Q9BY41+Q96DB2+P56524+Q9UKV0+Q969S8); assay: Inhibition of Class 1 histone deacetylase in human HeLa cells assessed as induction in p21 protein expression at 3 uM incubated for 16 hrs by luciferase reporter gene assay relative to HDAC inhibitor entinostat; assay type: cell-based; parameters: scale not given: the % may be the effect or the level left
[5] = Oral bioavailability in BALB/C mouse at 10 mg/kg by LC-MS/MS method; assay type: ADME, organism-based; settings: BALB/C, in vivo
Procedure, shortened: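 Bioavailability from single-dose iv (2 mg/kg, 5% DMSO/40% PEG400/55% saline) and oral gavage (10 mg/kg, 0.445% microcrystalline cellulose microsuspension) studies in BALB/C nude mice (N = 16 per arm); plasma at eight (po) or nine (iv) time points, LC-MS/MS, noncompartmental analysis.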

[6] = Volume of distribution at steady state in BALB/C mouse at 10 mg/kg, po or 2 mg/kg, iv by LC-MS/MS method; assay type: ADME, organism-based; parameters: unit not given here; settings: in vivo, read-out: Vdss
Procedure, shortened: (§3)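 Single-dose PK: iv bolus 2 mg/kg in 5% DMSO/40% PEG400/55% saline and/or oral gavage 10 mg/kg as 0.445% microcrystalline cellulose microsuspension; BALB/C nude mice (15−20 g, N = 16 per arm) or male Sprague−Dawley rats (250 ± 20 g, N = 3). Blood at eight (po) or nine (iv) time points into sodium heparin, plasma by LC-MS/MS, noncompartmental analysis.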

[7] = Clearance in human liver microsomes at 1 uM incubated for 10 mins by LC-MS/MS method; assay type: ADME, Microsome; procedure, shortened: as §1
[8] = Half life in BALB/C mouse at 10 mg/kg, po or 2 mg/kg, iv by LC-MS/MS method; assay type: ADME, organism-based; settings: BALB/C, in vivo; procedure, shortened: as §2
[9] = Cmax in BALB/C mouse at 10 mg/kg, po or 2 mg/kg, iv by LC-MS/MS method; assay type: ADME, organism-based; settings: BALB/C, in vivo; procedure, shortened: as §2
[10] = AUC in BALB/C mouse at 10 mg/kg, po or 2 mg/kg, iv by LC-MS/MS method; assay type: ADME, organism-based, Plasma; settings: BALB/C, plasma; procedure, shortened: as §2
[11] = Tmax in BALB/C mouse at 10 mg/kg, po or 2 mg/kg, iv by LC-MS/MS method; assay type: ADME, organism-based; settings: BALB/C, in vivo; procedure, shortened: as §3
Cytochrome P450 3A4 = Cytochrome P450 3A4 (Homo sapiens, UniProt P08684); assay: Inhibition of CYP3A4 in human liver microsomes in presence of NADPH by LC-MS/MS method; assay type: ADME, Microsome
Cytochrome P450 2C19 = Cytochrome P450 2C19 (Homo sapiens, UniProt P33261); assay: Inhibition of CYP2C19 in human liver microsomes in presence of NADPH by LC-MS/MS method; assay type: ADME, Microsome
Cytochrome P450 1A2 = target: T1, Cytochrome P450 1A2 (Homo sapiens, UniProt P05177); assay: Inhibition of CYP1A2 in human liver microsomes in presence of NADPH by LC-MS/MS method; assay type: ADME, Microsome
T1 sequence (P05177 whole entry): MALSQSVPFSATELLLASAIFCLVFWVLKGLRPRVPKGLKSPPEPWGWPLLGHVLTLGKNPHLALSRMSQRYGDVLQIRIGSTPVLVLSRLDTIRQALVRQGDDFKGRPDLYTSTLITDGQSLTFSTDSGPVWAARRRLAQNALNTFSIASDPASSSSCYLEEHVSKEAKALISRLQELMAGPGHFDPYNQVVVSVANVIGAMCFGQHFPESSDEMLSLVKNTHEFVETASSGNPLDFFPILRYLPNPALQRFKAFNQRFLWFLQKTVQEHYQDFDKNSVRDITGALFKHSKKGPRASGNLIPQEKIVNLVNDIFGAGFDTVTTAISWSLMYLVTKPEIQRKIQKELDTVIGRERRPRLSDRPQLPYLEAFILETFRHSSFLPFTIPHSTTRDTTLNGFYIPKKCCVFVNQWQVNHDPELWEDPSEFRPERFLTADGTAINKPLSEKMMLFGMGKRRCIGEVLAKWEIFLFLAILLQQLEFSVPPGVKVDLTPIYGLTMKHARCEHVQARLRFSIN

Cytochrome P450 2D6 = Cytochrome P450 2D6 (Homo sapiens, UniProt P10635); assay: Inhibition of CYP2D6 in human liver microsomes in presence of NADPH by LC-MS/MS method; assay type: ADME, Microsome
Cytochrome P450 2C9 = Cytochrome P450 2C9 (Homo sapiens, UniProt P11712); assay: Inhibition of CYP2C9 in human liver microsomes in presence of NADPH by LC-MS/MS method; assay type: ADME, Microsome
[12] = target: Voltage-gated inwardly rectifying potassium channel KCNH2 (Homo sapiens, UniProt Q12809); assay: Inhibition of human ERG expressed in CHO cells by patch clamp method; assay type: cell-based
SK-HEP1 = assay type: functional, Homo sapiens
SGC-7901 = assay type: functional, Homo sapiens
SMMC-7721 = assay type: functional, Homo sapiens
Bel-7402 = assay type: functional, Homo sapiens
MGC-803 = assay type: functional, Homo sapiens
BGC-823 = assay type: functional, Homo sapiens
HGC-27 = assay type: functional, Homo sapiens

Chain of Cytochrome P450 2C19 (P33261 whole entry): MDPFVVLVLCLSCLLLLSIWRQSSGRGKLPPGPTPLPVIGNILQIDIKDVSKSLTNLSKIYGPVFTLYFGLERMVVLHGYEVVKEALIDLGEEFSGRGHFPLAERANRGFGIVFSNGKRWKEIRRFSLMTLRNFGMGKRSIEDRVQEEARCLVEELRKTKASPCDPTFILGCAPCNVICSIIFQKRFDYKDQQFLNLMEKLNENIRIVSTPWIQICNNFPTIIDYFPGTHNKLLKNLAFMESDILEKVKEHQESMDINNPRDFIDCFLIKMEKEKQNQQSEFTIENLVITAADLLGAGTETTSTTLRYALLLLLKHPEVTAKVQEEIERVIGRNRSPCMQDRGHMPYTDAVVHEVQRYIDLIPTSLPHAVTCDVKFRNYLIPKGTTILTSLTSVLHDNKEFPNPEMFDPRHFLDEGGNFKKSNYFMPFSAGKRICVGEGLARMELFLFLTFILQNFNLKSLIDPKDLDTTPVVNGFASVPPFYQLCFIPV
Chain of Cytochrome P450 2C9 (P11712 whole entry): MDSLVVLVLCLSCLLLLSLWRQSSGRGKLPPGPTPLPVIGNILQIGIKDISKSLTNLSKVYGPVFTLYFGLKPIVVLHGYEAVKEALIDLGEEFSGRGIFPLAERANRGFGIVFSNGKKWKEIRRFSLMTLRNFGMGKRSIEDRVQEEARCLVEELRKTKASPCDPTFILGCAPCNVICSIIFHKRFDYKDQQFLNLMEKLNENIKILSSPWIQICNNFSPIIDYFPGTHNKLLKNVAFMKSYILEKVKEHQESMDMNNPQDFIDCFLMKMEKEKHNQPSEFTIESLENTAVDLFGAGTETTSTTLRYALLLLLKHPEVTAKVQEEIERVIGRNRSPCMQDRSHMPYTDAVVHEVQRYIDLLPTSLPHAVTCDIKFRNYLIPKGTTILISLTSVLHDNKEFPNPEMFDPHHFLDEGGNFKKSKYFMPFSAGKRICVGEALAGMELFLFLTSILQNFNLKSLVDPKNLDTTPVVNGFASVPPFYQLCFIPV
Chain of Cytochrome P450 3A4 (P08684 whole entry): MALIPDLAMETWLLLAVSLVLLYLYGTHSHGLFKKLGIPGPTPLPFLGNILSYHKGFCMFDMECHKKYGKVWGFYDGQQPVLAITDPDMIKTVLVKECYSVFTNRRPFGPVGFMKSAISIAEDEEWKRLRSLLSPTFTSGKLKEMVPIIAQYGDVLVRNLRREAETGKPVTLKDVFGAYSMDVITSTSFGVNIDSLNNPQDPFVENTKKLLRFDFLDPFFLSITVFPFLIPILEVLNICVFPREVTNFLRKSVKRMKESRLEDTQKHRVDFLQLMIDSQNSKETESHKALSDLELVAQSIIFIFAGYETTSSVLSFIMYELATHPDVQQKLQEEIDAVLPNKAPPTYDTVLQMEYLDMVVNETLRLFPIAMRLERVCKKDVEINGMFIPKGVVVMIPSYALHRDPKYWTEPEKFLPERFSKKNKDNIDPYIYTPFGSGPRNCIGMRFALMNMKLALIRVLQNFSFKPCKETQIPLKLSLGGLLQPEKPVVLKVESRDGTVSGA
Chain of Cytochrome P450 2D6 (P10635 whole entry): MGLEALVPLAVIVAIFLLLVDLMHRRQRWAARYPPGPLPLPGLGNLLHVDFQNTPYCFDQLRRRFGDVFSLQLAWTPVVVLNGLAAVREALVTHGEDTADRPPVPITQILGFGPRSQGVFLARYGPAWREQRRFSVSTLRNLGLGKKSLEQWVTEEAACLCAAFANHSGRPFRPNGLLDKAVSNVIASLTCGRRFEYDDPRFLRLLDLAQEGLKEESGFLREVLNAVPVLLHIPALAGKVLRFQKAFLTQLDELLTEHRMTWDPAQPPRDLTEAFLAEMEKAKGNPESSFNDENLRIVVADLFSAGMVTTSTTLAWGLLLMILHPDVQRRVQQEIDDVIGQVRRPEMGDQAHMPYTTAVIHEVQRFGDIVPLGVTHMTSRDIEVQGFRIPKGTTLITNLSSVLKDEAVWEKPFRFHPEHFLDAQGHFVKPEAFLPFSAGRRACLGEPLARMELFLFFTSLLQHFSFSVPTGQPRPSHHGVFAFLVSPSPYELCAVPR
Chain of Voltage-gated inwardly rectifying potassium channel KCNH2 (Q12809 whole entry): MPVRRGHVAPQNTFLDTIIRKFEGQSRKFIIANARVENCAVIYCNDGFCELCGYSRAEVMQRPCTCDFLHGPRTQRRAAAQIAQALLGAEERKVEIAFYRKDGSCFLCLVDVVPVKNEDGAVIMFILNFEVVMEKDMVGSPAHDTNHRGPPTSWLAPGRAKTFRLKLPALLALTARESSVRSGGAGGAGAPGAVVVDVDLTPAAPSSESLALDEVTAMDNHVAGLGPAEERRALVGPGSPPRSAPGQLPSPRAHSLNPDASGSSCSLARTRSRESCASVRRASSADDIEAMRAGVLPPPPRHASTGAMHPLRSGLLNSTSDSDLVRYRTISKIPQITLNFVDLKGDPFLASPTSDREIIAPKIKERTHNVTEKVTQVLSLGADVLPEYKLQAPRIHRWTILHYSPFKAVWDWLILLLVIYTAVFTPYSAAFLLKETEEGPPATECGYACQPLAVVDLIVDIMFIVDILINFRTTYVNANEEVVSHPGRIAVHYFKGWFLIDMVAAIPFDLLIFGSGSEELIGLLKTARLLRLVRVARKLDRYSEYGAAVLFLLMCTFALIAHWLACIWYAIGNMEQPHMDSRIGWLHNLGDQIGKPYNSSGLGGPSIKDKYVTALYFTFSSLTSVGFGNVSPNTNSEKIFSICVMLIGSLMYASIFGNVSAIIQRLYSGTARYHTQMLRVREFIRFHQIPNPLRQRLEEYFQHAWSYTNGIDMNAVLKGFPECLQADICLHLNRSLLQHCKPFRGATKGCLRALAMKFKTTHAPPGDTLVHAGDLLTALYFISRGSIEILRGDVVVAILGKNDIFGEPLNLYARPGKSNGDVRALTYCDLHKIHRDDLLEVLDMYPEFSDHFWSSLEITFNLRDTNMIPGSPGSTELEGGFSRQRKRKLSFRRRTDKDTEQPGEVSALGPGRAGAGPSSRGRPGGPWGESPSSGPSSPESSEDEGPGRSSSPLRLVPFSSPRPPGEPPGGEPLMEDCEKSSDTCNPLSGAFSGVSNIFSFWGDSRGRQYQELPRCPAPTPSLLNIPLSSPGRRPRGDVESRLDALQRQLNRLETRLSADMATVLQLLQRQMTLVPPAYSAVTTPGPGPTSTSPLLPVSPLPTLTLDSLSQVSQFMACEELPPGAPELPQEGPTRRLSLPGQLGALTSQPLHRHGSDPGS

Row | SMILES | CLhep predicted at 1 µM [1] [mL/min/kg] | clearance [3] [mL/min/kg] | Activity [4] [%] | bioavailability [5] [%] | Vd [6] | CLhep predicted at 1 µM [7] [mL/min/kg] | half-life [8] [h] | Cmax [9] [ng/mL] | AUC [10] [ng·h/mL] | Tmax [11] [h] | also measured
1 | Nc1ccccc1NC(=O)/C=C/c1ccc(C(C(=O)Nc2ccc(Br)cc2)N2CC[C@H](O)C2)cc1 (stereo not given in full) | 52 | 8 | 150 | 13 | – | – | – | – | – | – | solubility [2]: 5 µg/mL (≈ 9.34 µM)
2 | Nc1ccccc1NC(=O)/C=C/c1ccc(C(NCCN2CCOCC2)C(=O)Nc2ccc(C(F)(F)F)cc2)cc1 (racemic) | 78 | 122 | 100 | 11 | – | – | – | – | – | – | solubility [2]: 32 µg/mL (≈ 56.4 µM)
3 | CC(C)(CO)N1C[C@H](C(=O)Nc2ccc(Cl)cc2)[C@@H](c2ccc(/C=C/C(=O)Nc3ccccc3N)cc2)C1 (racemic) | 40 | 27 | 260 | 12 | 6.6 | 12 | 1.1 | 337 | 743 | 2 | –
4 | CC(C)(O)CN1C[C@H](C(=O)Nc2ccc(Cl)cc2)[C@@H](c2ccc(/C=C/C(=O)Nc3ccccc3N)cc2)C1 (racemic) | 34 | 33 | 230 | 100 | 3.7 | 14 | 6.5 | 1100 | 5650 | 1 | IC50 (Cytochrome P450 3A4): 3 µM; IC50 (Cytochrome P450 2C19): 7 µM; IC50 (Cytochrome P450 1A2): 7 µM; IC50 (Cytochrome P450 2D6): 0.7 µM; IC50 (Cytochrome P450 2C9): 4 µM
5 | Nc1ccccc1NC(=O)/C=C/c1ccc([C@H]2CN(C3CCOCC3)C[C@@H]2C(=O)Nc2ccc(Cl)cc2)cc1 (racemic) | 44 | 39 | 220 | 23 | 5.6 | 12 | 4.9 | 315 | 1000 | 0.17 | –
6 | CC(C)N1C[C@H](C(=O)Nc2ccc(Cl)cc2)[C@@H](c2ccc(/C=C/C(=O)Nc3ccccc3N)cc2)C1 (racemic) | 38 | 86 | 230 | 100 | 32 | – | 5.4 | 331 | 2080 | 2 | –
7 | Nc1ccccc1NC(=O)/C=C/c1ccc(C(NCCO)C(=O)Nc2ccc(C(F)(F)F)cc2)cc1 (racemic) | 33 | 49 | 117 | 71 | – | – | – | – | – | – | solubility [2]: 5 µg/mL (≈ 10 µM)
8 | CN1C[C@H](C(=O)Nc2ccc(F)c(F)c2)[C@@H](c2ccc(/C=C/C(=O)Nc3ccccc3N)cc2)C1 (racemic) | 46 | 53 | 180 | 29 | 7.2 | – | 4 | 262 | 911 | 1 | –
9 | Nc1ccccc1NC(=O)/C=C/c1ccc([C@H]2CN(CCO)C[C@@H]2C(=O)Nc2ccc(Cl)cc2)cc1 (racemic) | 24 | 20 | 100 | 58 | 4.1 | 11 | 15 | 957 | 7100 | 0.25 | IC50 (Cytochrome P450 3A4): 2 µM; IC50 (Cytochrome P450 2C19): 10 µM; IC50 [12]: 15 µM; IC50 (Cytochrome P450 1A2): 26 µM; IC50 (Cytochrome P450 2D6): 2 µM; IC50 (Cytochrome P450 2C9): 3 µM
10 | Nc1ccccc1NC(=O)c1ccc(CNC(=O)OCc2cccnc2)cc1 [ENTINOSTAT] | – | – | – | – | – | – | – | – | – | – | GI90 (SK-HEP1): 13 µM; GI90 (SGC-7901): 2.5 µM; GI90 (SMMC-7721): 11 µM; GI90 (Bel-7402): 8 µM; GI90 (MGC-803): 8.9 µM; GI90 (BGC-823): 7.1 µM; GI90 (HGC-27): >30 µM
11 | CC(C)(C)N1C[C@H](C(=O)Nc2ccc(Cl)cc2)[C@@H](c2ccc(/C=C/C(=O)Nc3ccccc3N)cc2)C1 (racemic) | 20 | 60 | 160 | 59 | 31 | 8 | 6.8 | 113 | 813 | 2 | –
12 | CN(C)[C@H]1CCN(C(C(=O)Nc2ccc(C(F)(F)F)cc2)c2ccc(/C=C/C(=O)Nc3ccccc3N)cc2)C1 (stereo not given in full) | 34 | 67 | 216 | 21 | – | – | – | – | – | – | solubility [2]: 610 µg/mL (≈ 1110 µM)
13 | CN1C[C@H](C(=O)Nc2cccnc2)[C@@H](c2ccc(/C=C/C(=O)Nc3ccccc3N)cc2)C1 (racemic) | 41 | – | 80 | – | – | 10 | – | – | – | – | –
14 | CN1C[C@H](C(=O)Nc2ccc(F)c(Br)c2)[C@@H](c2ccc(/C=C/C(=O)Nc3ccccc3N)cc2)C1 (racemic) | 43 | – | 200 | – | – | 15 | – | – | – | – | –
15 | Nc1ccccc1NC(=O)/C=C/c1ccc([C@H]2CN(CC(F)F)C[C@@H]2C(=O)Nc2ccc(Cl)cc2)cc1 (racemic) | 49 | – | 90 | – | – | 16 | – | – | – | – | –
16 | CN1C[C@H](C(=O)N2CCCCC2)[C@@H](c2ccc(/C=C/C(=O)Nc3ccccc3N)cc2)C1 (racemic) | 42 | – | 10 | – | – | 9 | – | – | – | – | –
17 | CN1C[C@H](C(=O)Nc2ccc(Cl)c(Cl)c2)[C@@H](c2ccc(/C=C/C(=O)Nc3ccccc3N)cc2)C1 (racemic) | 36 | – | 160 | – | – | 14 | – | – | – | – | –
18 | CCNC(=O)N1C[C@H](C(=O)Nc2ccc(Cl)cc2)[C@@H](c2ccc(/C=C/C(=O)Nc3ccccc3N)cc2)C1 (racemic) | 25 | – | 40 | – | – | 9 | – | – | – | – | –
19 | COc1cccc(NC(=O)[C@H]2CN(C)C[C@@H]2c2ccc(/C=C/C(=O)Nc3ccccc3N)cc2)c1 (racemic) | 65 | – | 170 | – | – | 14 | – | – | – | – | –
20 | CN1C[C@H](C(=O)NC2CC2)[C@@H](c2ccc(/C=C/C(=O)Nc3ccccc3N)cc2)C1 (racemic) | 7 | – | 80 | – | – | 10 | – | – | – | – | –

From ChEMBL document CHEMBL2177000, “Pharmacokinetic optimization of class-selective histone deacetylase inhibitors and identification of associated candidate predictive biomarkers of hepatocellular carcinoma tumor response” (J Med Chem, 2012)
